Assay results from ChEMBL document CHEMBL1156315, “Discovery of a novel sulfonamide-pyrazolopiperidine series as potent and efficacious gamma-secretase inhibitors” (Bioorg Med Chem Lett, 2010).

What was measured:
[1] = (§1) Metabolic stability in human liver microsomes assessed as compound remaining after 30 mins in presence of 1 mM NADPH; format: ADME, Microsome; conditions: liver microsomes, read-out: Stability
In short: (§2)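 Liver microsomes (0.5 mg protein) in phosphate buffer with 1 mM NADPH, incubated 30 min at 37 °C; read-out is the percentage of parent compound remaining.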

Gamma-secretase [2] = assay: Inhibition of gamma-secretase-mediated APP cleavage in human IMR-32 cells assessed as amyloid beta40 level after 2 hrs by ELISA; format: cell-based
[3] = (§3) Metabolic stability in human liver microsomes assessed as compound remaining after 30 mins in presence of 1 mM UDPGA, 100 mM MgCl2 and 25 ug/ml alamethacin; format: ADME, Microsome; conditions: liver microsomes, read-out: Stability
In short: (§4)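 Glucuronidation conditions: liver microsomes (0.5 mg protein) in phosphate buffer with 1 mM UDPGA, 100 mM MgCl₂ and alamethacin, 30 min at 37 °C; the percentage of compound remaining is reported.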

Gamma-secretase [4] = assay: Inhibition of gamma-secretase-mediated notch cleavage in human IMR-32 cells after 2 hrs by ELISA; format: cell-based
Gamma-secretase [5] = assay: Inhibition of gamma-secretase-mediated notch cleavage in human SNC cells by ELISA; format: cell-based
[6] = target: Gamma-secretase (Homo sapiens) (UniProt Q96BI3+Q9NZ42+Q8WW43+P49768+Q92542+P49810); assay: Inhibition of gamma-secretase-mediated APP cleavage in human SNC cells by ELISA; format: cell-based
Liver microsomes [7] = assay: as §1; format: ADME, Microsome; conditions: microsomes, 0.5 h; in short: as §2
Liver microsomes [8] = assay: as §3; format: ADME, Microsome; conditions: microsomes, 0.5 h; in short: as §4
[9] = Ratio of drug level in FVB mouse brain to plasma; format: ADME, cell-free
In short: (§5)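 Wild-type FVB mice received a single 5 mg/kg oral dose. Brain Aβ40 reduction and the brain/plasma compound ratio were determined 3 h post-dose.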

Mus musculus = assay: Neuroprotective activity in FVB mouse brain assessed as reduction in amyloid beta 40 level at 5 mg/kg, po after 3 hrs; format: functional; design: scale not given: the % may be the effect or the level left; in short: as §5

Structure (SMILES) | remaining at 0.5 h [1] [%] | IC50 (Gamma-secretase [2]) [nM] | remaining at 0.5 h [3] [%] | IC50 (Gamma-secretase [4]) [nM] | IC50 (Gamma-secretase [5]) [nM] | ED50 [6] [nM] | Stability (Liver microsomes [7]) [%] | Stability (Liver microsomes [8]) [%] | Kp [9] | Activity (Mus musculus) [%]
O=S(=O)(c1ccc(Cl)cc1)N1Cc2c[nH]nc2CC1c1cncnc1 (stereo not drawn) | 67 | 536 | 70 | 10400 | > 40000 | 400 | – | – | – | –
O=S(=O)(c1ccc(Cl)cc1)N1Cc2c[nH]nc2CC1c1cc(F)cc(F)c1 (racemic) | 3 | 9.7 | 0 | 776 | 14100 | 60.1 | – | – | – | –
CCC1CCCCN1S(=O)(=O)c1ccc(Cl)cc1 (racemic) | – | 2000 | – | – | – | – | – | – | – | –
CCOC(=O)C1Cc2n[nH]cc2CN1S(=O)(=O)c1ccc(Cl)cc1 (stereo not drawn) | 8 | 431 | – | 5850 | > 40000 | 1420 | – | – | – | –
O=S(=O)(c1ccc(Cl)cc1)N1Cc2cn[nH]c2CC1c1ccc(F)cc1 (racemic) | 6 | 5.4 | – | 481 | 5320 | – | – | – | – | –
O=S(=O)(c1ccc(Cl)cc1)N1CCCCC1 | – | > 30000 | – | – | – | – | – | – | – | –
CC[C@H]1Cc2n[nH]cc2[C@@H](CC)N1S(=O)(=O)c1ccc(Cl)cc1.Cl | – | 62.6 | – | – | 6850 | – | 0 | 1 | – | –
O=S(=O)(c1ccc(Cl)cc1)N1Cc2cn[nH]c2CC1c1ccc(Cl)cc1 (racemic) | 12 | 3.4 | 33 | 311 | 2590 | – | – | – | – | –
O=S(=O)(c1ccc(Cl)cc1)N1CCc2[nH]ncc2C1c1cncnc1 (stereo not drawn) | 50 | 12 | 85 | 120 | 2310 | – | – | – | – | –
O=S(=O)(c1ccc(Cl)cc1)N1Cc2c[nH]nc2CC1Cc1ccccc1 (racemic) | 3 | 80.9 | – | 1550 | 16600 | 340 | – | – | – | –
O=S(=O)(c1ccc(Cl)cc1)N1Cc2c[nH]nc2CC1c1ccccc1 (stereo not drawn) | 5 | 7.7 | 8 | 598 | 6510 | 55.3 | – | – | – | –
CC[C@H]1Cc2n[nH]cc2[C@@H](CC)N1S(=O)(=O)c1ccc(Cl)cc1 [ENT A] | – | 0.35 | – | 5.8 | 70 | – | – | 1 | 0.8 | 25
CC[C@H]1Cc2n[nH]cc2[C@@H](CC)N1S(=O)(=O)c1ccc(Cl)cc1 (racemic) [ENT A] | – | 0.48 | 2 | 5 | 123 | – | 1 | – | – | –
CC[C@H]1Cc2n[nH]cc2[C@@H](c2ccc(Cl)cc2)N1S(=O)(=O)c1ccc(Cl)cc1 (racemic) | 10 | 3.7 | 31 | 75.5 | 1570 | 16.7 | – | – | – | –
CN(C)C(=O)OCC1c2c[nH]nc2CCN1S(=O)(=O)c1ccc(Cl)cc1 (racemic) | 15 | 350 | 59 | 8250 | > 40000 | 5320 | – | – | – | –
CCCC1CCCCN1S(=O)(=O)c1ccc(Cl)cc1 (racemic) | – | 1700 | – | – | – | – | – | – | – | –
CC(C)C1Cc2n[nH]cc2CN1S(=O)(=O)c1ccc(Cl)cc1 (racemic) | 5 | 16.1 | – | 87 | 6760 | 86 | – | – | – | –
O=S(=O)(c1ccc(Cl)cc1)N1Cc2c[nH]nc2CC1c1ccc(Cl)cc1 (racemic) | – | – | – | – | – | 17.5 | – | – | – | –
C[C@@H]1CCC[C@H](C)N1S(=O)(=O)c1ccc(Cl)cc1 | – | 1000 | – | – | – | – | – | – | – | –
CC[C@H]1Cc2n[nH]cc2[C@@H](CC)N1S(=O)(=O)c1ccc(Cl)cc1 (racemic) | – | – | – | – | – | 1.27 | – | – | – | –

More lines, main results first:

remaining at 0.5 h [1] [%] | IC50 (Gamma-secretase [2]) [nM] | remaining at 0.5 h [3] [%] | IC50 (Gamma-secretase [4]) [nM] | IC50 (Gamma-secretase [5]) [nM] | ED50 [6] [nM] | Stability (Liver microsomes [7]) [%] | Stability (Liver microsomes [8]) [%] | Kp [9] | Structure (SMILES) | Activity (Mus musculus) [%]
84 | 557 | – | 8660 | > 40000 | 3130 | – | – | – | O=S(=O)(c1ccc(Cl)cc1)N1CCc2n[nH]cc2C1CO (stereo not drawn) | –
– | – | – | – | – | 47.1 | – | – | – | O=S(=O)(c1ccc(Cl)cc1)N1Cc2c[nH]nc2CC1c1cccc(F)c1 (racemic) | –
– | 760 | – | – | – | – | – | – | – | O=S(=O)(c1ccc(Cl)cc1)N1CCCCC1c1ccccc1 (racemic) | –
57 | 29.1 | – | 858 | 6530 | 139 | – | – | – | O=S(=O)(c1ccc(Cl)cc1)N1CCc2n[nH]cc2C1c1nccs1 (racemic) | –
– | – | – | – | – | 47.1 | – | – | – | O=S(=O)(c1ccc(Cl)cc1)N1CCc2n[nH]cc2C1c1cncnc1 (stereo not drawn) | –
– | 8280 | – | – | – | – | – | – | – | CC1CCCCN1S(=O)(=O)c1ccc(Cl)cc1 (racemic) | –
4 | 22.4 | 25 | 126 | 15500 | 182 | – | – | – | CC[C@@H]1c2c[nH]nc2C[C@H](c2ccc(Cl)cc2)N1S(=O)(=O)c1ccc(Cl)cc1 (racemic) | –
18 | 1.01 | – | 15.3 | 736 | 19 | – | – | – | CC[C@H]1Cc2n[nH]cc2CN1S(=O)(=O)c1ccc(Cl)cc1 (racemic) | –
14 | 8.3 | 0 | 662 | 11400 | – | – | – | – | O=S(=O)(c1ccc(Cl)cc1)N1Cc2cn[nH]c2CC1c1cccc(F)c1 (racemic) | –
– | – | – | – | – | 28 | – | – | – | O=S(=O)(c1ccc(Cl)cc1)N1Cc2c[nH]nc2CC1c1ccc(F)cc1 (racemic) | –
54 | 244 | 8 | 5750 | 33600 | 1270 | – | – | – | O=S(=O)(c1ccc(Cl)cc1)N1Cc2c[nH]nc2CC1c1nccs1 (racemic) | –
1 | 10.2 | 1 | 204 | 10300 | 137 | – | – | – | CCOC(=O)C1c2c[nH]nc2CCN1S(=O)(=O)c1ccc(Cl)cc1 (stereo not drawn) | –
